This is a sample that favours compounds with a hit; in the whole collection about 1.6% have one here.
TPT1 inh: blocks Candida albicans tRNA 2'-phosphotransferase; recombinant caTPT1, FP RNA substrate dephosphorylation; inhibition, % at 5 µM; hit rate 0.81% among 300,000;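 active = inhibition above the mean of all tested compounds plus 3 SD, set per screening campaign, cut at about 24% in these data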;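 also: plate controls were DMSO alone for no effect and ferristatin control at 100 nM for full effect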
CSN deneddyl inh: CSN deneddylation inhibition; Q92905; Purified CSN, SCF-Nedd8-OG deneddylation, fluorescence polarization; inhibition, % at 12.5 µM; hit rate 0.38% among 360,000;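 active = pattern-corrected inhibition above about 35%, with an unprinted fluorescence ratio check between 0.5 and 1.5, limit read from the data, passing the limit was not always enough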;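 also: 0% = enzyme with substrate and 100% = substrate without enzyme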
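Assay system: purified human Csn5 enzyme expressed in HEK293T cells; Input: 0.24 nM Csn5 enzyme, final concentration; Reagent: 10 nM SCFSkp2-Nedd8OG; Compound dosing: 12.5 µM single point; Times: reaction 90 min, room temperature; Technique: fluorescence polarization readout.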
PKA-R2B act: activators of human PKA-R2B complex | P22694+P31323 | PKA-R2B holoenzyme dissociation, Cy5-IP20 fluorescence polarization; R2B truncated from residue 108, S112A mutant; 0% DMSO only, 100% 113 µM cGMP | activation, % at 11.4 µM | hit rate 0.079% among 340,000 | AID 504700;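 active = activation above a cutoff set at the mean over all compounds plus 3 SD, cut at about 18% in these data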;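 also: higher means more holoenzyme dissociation and a rise in polarization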
PKA-R1A activ: activates the PKA-R1A holoenzyme complex | activation, % at 11.4 µM | PKA-R1A dissociation, Cy5-IP20 fluorescence polarization; scaled: DMSO 0%, 113 µM cGMP 100% | AID 504707 | hit rate 0.083% among 340,000;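 active = percent activation above the mean of all tested compounds plus 3 SD, cut at about 19% in these data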;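 also: higher means more PKAc released from R1A so a rise in polarization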
HNF4A DNA FP: change in binding of human HNF4 alpha to DNA | HNF4a-FITC DNA binding, fluorescence polarization, 1 h | activity change, % at 10 µM | hit rate 0.3% among 360,000; in the data active = activity change above about 30%, passing the limit was not always enough
Rpn11 inh: blocks the human proteasome subunit Rpn11; human 26S proteasome, Ub4-pepOG fluorescence polarization; 20S core pre-blocked with epoxomicin; hit rate 0.59% among 360,000; AID 588493; O00487; calls only at 20 µM;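 active = inhibition at 20 µM, scaled to each plate's controls, above about 33%, limit read from the data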
Target sequence (O00487 whole entry, looked up): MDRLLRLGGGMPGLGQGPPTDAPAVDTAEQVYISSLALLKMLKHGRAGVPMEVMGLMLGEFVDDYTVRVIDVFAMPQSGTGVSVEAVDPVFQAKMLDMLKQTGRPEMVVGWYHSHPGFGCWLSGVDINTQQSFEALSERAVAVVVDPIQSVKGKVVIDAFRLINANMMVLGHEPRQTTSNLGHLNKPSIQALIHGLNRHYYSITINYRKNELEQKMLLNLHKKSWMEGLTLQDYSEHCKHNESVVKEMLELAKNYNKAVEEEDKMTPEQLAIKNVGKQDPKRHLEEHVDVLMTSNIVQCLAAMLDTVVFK
caTPT1 confirm: confirmation of Candida albicans TPT1 inhibitors | hit rate 74% among 2,400 | inhibition, % at 5 µM | shares compounds with TPT1 inh | recombinant caTPT1, fluorescence polarization, RNase T1 coupled;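 active = inhibition above the primary screen limit, the mean inhibition of all tested compounds plus 3 SD, cut at about 25% in these data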
RNase T1 inh: counter-screen for TPT1 inhibitors: inhibitors of Aspergillus oryzae RNase T1; shares compounds with TPT1 inh; RNase T1 cleavage, fluorescence polarization, 1536-well; inhibition, % at 5 µM; hit rate 83% among 2,400;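 active = inhibition above the solvent-only control well mean plus 3 SD, limit set per screening run, cut at about 23% in these data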;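 also: plate controls were DMSO wells with enzyme for no effect and wells without RNase T1 for full effect; inhibitors block cleavage so intact labeled substrate keeps polarization high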
Target sequence (P00651 whole entry, looked up): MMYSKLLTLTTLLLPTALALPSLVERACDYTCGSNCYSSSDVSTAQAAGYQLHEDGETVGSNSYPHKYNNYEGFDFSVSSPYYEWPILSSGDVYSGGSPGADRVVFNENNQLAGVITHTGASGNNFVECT
The depositor's hits bear a star; i = inactive; . = not tested or not shown.

SMILES	TPT1 inh	CSN deneddyl inh	PKA-R2B act	PKA-R1A activ	HNF4A DNA FP	Rpn11 inh	caTPT1 confirm	RNase T1 inh
CCC1CCCCN1CCCNC(=O)CNC(=O)Cn1ccc2ccccc2c1=O (stereo unspecified)	37.3*	-1.4	2.9	11.0	0.2	i	6.6	5.7
Cc1ccccc1-n1c(O)c(/C=C/C=Nc2ccccc2)c(=O)[nH]c1=O	153.7*	30.9	-4.2	3.4	170.9	.	168.4*	157.1*
CCOC(=O)C1=CCC(c2ccccc2)N(S(=O)(=O)c2ccccc2C)C1 (stereo unspecified)	.	91.7*	.	.	4.4	i	.	.
COc1ccc(C(=O)/C=C/c2cn(CN3CCN(C)CC3)c3ccccc23)cc1	14.7	6.9	-6.4	-7.0	8.8	i	.	.
O=C(N/N=C/c1cc(Br)cc(Br)c1O)c1cccc(N2CCCC2=O)c1	54.1*	0.4	-9.2	-6.4	8.3	.	67.7*	73.4*
CCOC(=O)C1=NOC(CN(c2ccccc2)S(=O)(=O)c2ccc(Cl)cc2)C1 (stereo unspecified)	0.3	3.1	-11.4	-9.9	0.0	i	.	.
CN(C)c1ccc(/C=C2/NC(=O)NC2=O)cc1	12.0	6.8	0.4	-2.3	8.6	i	.	.
COc1ccc(N(CC(=O)N/N=C/c2ccc(-c3ccc([N+](=O)[O-])cc3)o2)S(=O)(=O)c2ccc(C)cc2)cc1Cl	43.3*	14.5	1.3	8.4	21.6	i	41.8*	50.8*
CCCCOc1ccc(C(=O)Nc2ccc(OCC(=O)N3CCOCC3)cc2)cc1	-2.3	-0.5	-4.7	-5.9	0.2	i	.	.
O=C(CC1NC(=S)NC1=O)c1ccc(Cl)cc1 (stereo unspecified)	1.1	-2.5	2.5	-4.4	1.4	i	.	.
c1coc(CNc2c3c(nc4ccccc24)CCC3)c1	25.5*	8.2	2.2	5.0	-13.0	i	24.4*	34.7*
COc1ccccc1CN=Cc1[nH]c2ccc(Br)c(Cl)c2c1O	18.6	3.1	-1.5	5.2	20.1	.	.	.
CN(C)/C=C/C(=O)c1ccc(N2CCN(c3ncc(C(F)(F)F)cc3Cl)CC2)cc1	80.2*	-0.6	-2.8	-13.9	2.3	i	15.4	19.1
Oc1ccc(N=Nc2ccccc2-c2nn[nH]n2)c(O)c1	-1.7	5.2	2.0	-3.2	-9.6	i	.	.
CC1CCN(C(=O)C2CCN(S(=O)(=O)c3cccc4nonc34)CC2)CC1	41.6*	4.4	4.7	5.5	-4.4	i	1.6	7.3
CCOC(=O)C/C(C)=N/NC(=O)CN(c1ccc(Br)cc1)S(=O)(=O)c1ccccc1	-5.1	-0.6	-8.7	-10.3	-5.5	i	.	.
Cc1ccc(C2C3CSCC=C3C(C#N)=C(N)C2(C#N)C#N)cc1 (stereo unspecified)	27.2*	8.8	-12.2	-5.4	16.7	i	18.9	29.4*
CC1(C(=O)NS(=O)(=O)Cc2ccccc2)CCN1C(=O)Cc1ccccc1 (stereo unspecified)	.	2.8	.	.	-4.1	i	.	.
C#CCOCCOCCOCCNc1nc(N2CCN(C(=O)CCCCCCCCCCNC(=O)Cn3cc(C[C@@H](C)O)nn3)CC2)nc(N2CCN(C(=O)CCCCCCCCCCNC(=O)[C@H](CCCCN)n3cc(CCCC(=O)O)nn3)CC2)n1	3.7	5.2	-1.4	-3.6	3.5	i	.	.
Clc1ccc(OCCn2ccnc2)cc1Cl	59.7*	2.9	-12.7	-6.1	-0.2	i	5.9	7.7
CCN(CC)CCCNC(=O)c1cc2c(-c3cccc(OC)c3)nn(C)c2s1	36.7*	1.0	-7.2	-5.5	2.9	i	4.1	4.7
O=C(NN=Cc1cc(=O)[nH]c(=O)[nH]1)c1ccncc1	.	-5.8	5.4	-1.2	2.5	i	.	.
O=C(C[n+]1cc(Br)cc2ccccc21)c1ccccc1	39.9*	14.4	1.5	-6.3	25.8	.	48.0*	63.6*
CC(=O)Nc1ccc(Oc2cc(NC(C)=O)cc([N+](=O)[O-])c2)cc1	1.5	-15.1	0.3	-8.2	-0.3	i	.	.
CN1C/C(=C\c2ccc(N3CCOCC3)cc2)C(=O)/C(=C/c2ccc(N3CCOCC3)cc2)C1	62.8*	13.3	5.2	6.7	5.7	.	89.3*	94.4*
SMILES	TPT1 inh	CSN deneddyl inh	PKA-R2B act	PKA-R1A activ	HNF4A DNA FP	Rpn11 inh	caTPT1 confirm	RNase T1 inh
CCOC(=O)c1sc2nc(C)nc(SCC(=O)NC(C)CCc3ccccc3)c2c1C (stereo unspecified)	25.0*	7.3	3.9	-3.5	16.8	i	40.6*	51.4*
CCOc1ccc(Cn2c(O)cc(=O)[nH]c2=O)cc1	39.3*	13.6	-10.6	-16.4	0.6	i	19.3	24.3*
CC(C)(C)NC(=O)CSc1nc(O)cc(=O)n1-c1ccccc1F	109.2*	56.2*	-6.5	1.5	78.2*	.	84.2*	94.3*
COc1ccc(S(=O)(=O)N2CCOCC2)cc1NC(=O)CSc1ccc(F)cc1	.	-1.8	12.1	-1.2	-1.1	i	.	.
CN(C)c1ccc(/C=C2\N=C(c3ccc(Cl)c([N+](=O)[O-])c3)NC2=O)cc1	52.9*	19.1	-12.8	4.7	22.8	i	85.6*	93.7*
CC(NC(C)c1ccccc1Cl)C(=O)Nc1cccc(S(=O)(=O)N2CCCCC2)c1 (stereo unspecified)	.	-2.6	-2.2	1.8	-1.0	i	.	.
CCOC(=O)/C=c1\s/c(=C\c2ccccc2C)c(=O)n1CC(=O)NCc1ccc2c(c1)OCO2	41.4*	9.7	-2.9	0.1	11.3	i	30.1*	42.6*
CCn1c(O)c(/C=N/N=C2CCCCC2)c2cc(C3=NNC(=O)CC3)ccc21	36.7*	11.8	-14.4	-8.4	11.5	i	22.6	36.4*
O=C(O)c1cc(N/N=C/c2cccc3ccccc23)ccc1Cl	4.2	-3.0	-2.7	0.3	-1.3	i	.	.
CCOC(=O)N1CCc2c(sc3nc(SC(C)C)n(N)c(=O)c23)C1	-3.0	2.1	-8.3	-6.0	3.0	i	.	.
CCOCC(=O)Nc1nc2ccc(C)cc2s1	-2.8	-1.7	4.9	-3.4	-2.4	i	.	.
CCOC(=O)C1=CCC(c2ccccc2)N(S(=O)(=O)c2ccccc2[N+](=O)[O-])C1 (stereo unspecified)	.	-3.9	.	.	0.3	i	.	.
CN(/C=C/C(=C/C=[N+](C)c1ccccc1)OCCCS(=O)(=O)[O-])c1ccccc1	-0.7	34.1	-7.4	-5.0	112.4	.	.	.
CCOC(=O)N1CCN(c2ccccc2OC)CC1	-2.1	0.6	-8.8	8.0	1.3	i	.	.
O=C1CC(NC(=O)c2ccc(Cl)cc2)C(=O)N1 (stereo unspecified)	133.3*	-1.4	-7.7	2.5	-2.3	i	10.7	20.8
O=C1CC(=Nc2ccc([N+](=O)[O-])cc2)NN1c1c(Cl)cc(Cl)cc1Cl	.	-0.6	-8.2	0.8	-1.4	i	.	.

From PubChem BioAssay
